Data on 1 compound can be found in paper PMC2806602 (The Journal of neuroscience : the official journal of the …, 2009).

Substitutions are numbered along the chain they refer to.

The target in one assay is T1, GluRδ2^Lc R530K (Rattus norvegicus, UniProt Q63226, A654T/R530K).
T1 sequence (Q63226 24-1007 R530K/A654T): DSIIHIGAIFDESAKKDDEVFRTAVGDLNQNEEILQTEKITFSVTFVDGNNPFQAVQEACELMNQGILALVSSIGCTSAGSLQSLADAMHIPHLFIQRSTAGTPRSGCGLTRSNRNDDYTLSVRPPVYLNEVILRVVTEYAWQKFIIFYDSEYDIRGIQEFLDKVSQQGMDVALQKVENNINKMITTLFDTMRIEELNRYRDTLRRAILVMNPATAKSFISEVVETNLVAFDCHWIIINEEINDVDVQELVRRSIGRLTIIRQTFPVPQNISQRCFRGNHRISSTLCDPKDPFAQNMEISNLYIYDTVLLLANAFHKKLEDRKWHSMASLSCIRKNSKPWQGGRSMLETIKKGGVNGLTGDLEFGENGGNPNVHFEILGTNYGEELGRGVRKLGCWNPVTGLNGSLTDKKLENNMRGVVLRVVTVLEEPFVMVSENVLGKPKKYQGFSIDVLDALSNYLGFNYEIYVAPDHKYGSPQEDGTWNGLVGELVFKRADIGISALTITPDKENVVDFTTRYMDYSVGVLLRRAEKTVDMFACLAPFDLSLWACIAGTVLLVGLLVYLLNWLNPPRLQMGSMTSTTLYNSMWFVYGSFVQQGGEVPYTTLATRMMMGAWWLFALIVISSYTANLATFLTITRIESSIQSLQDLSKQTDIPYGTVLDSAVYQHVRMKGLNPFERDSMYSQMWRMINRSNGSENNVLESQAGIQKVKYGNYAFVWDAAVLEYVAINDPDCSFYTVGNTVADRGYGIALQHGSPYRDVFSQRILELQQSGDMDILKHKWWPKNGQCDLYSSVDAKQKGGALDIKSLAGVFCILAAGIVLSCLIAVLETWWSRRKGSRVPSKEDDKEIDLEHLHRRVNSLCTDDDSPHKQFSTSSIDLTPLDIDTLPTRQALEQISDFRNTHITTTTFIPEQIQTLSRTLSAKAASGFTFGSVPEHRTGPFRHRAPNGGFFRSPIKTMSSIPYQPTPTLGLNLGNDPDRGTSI
Put plainly: Two-electrode voltage-clamp recordings in Xenopus oocytes, GluRδ2^Lc R530K. Format: cell-based. The settings on record: 3 mM Ca^2+; baseline spontaneously active current; ± SEM. The method, boiled down:
(§1)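 Oocytes expressing the Lc mutant were kept in 25 μM NASP to prevent cytotoxicity. Two-electrode voltage clamp at −40 mV and 23°C, 24–72 h after cRNA injection. Bath: 90 mM NaCl, 3 mM KCl, 0.5 mM BaCl2, 10 mM HEPES, pH 7.6. Choline or NMDG chloride balanced Cl− and osmolarity. Values are fold increase over the Ca2+-free spontaneously active baseline on applying 3 mM Ca2+, given as mean ± SEM over oocytes.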
Background: In two-electrode clamp one electrode senses voltage and the other passes current.

The target in the next assay is T2, GluRδ2^Lc D742A (Rattus norvegicus, UniProt Q63226, A654T/D742A).
T2 sequence (Q63226 24-1007 A654T/D742A): T1 sequence (Q63226 24-1007 R530K/A654T) with K507R, D719A
Put plainly: Two-electrode voltage-clamp recordings in Xenopus oocytes, GluRδ2^Lc D742A. It is filed as cell-based. The settings on record: 3 mM Ca^2+; baseline spontaneously active current; ± SEM. A digest of the protocol: as §1

In the case of `[Ca+2]` [Ca^2+, calcium], the entries for the “Ca^2+ potentiation (relative to baseline)” value on GluRδ2^Lc R530K and on GluRδ2^Lc D742A were 3.3 ± 0.20 fold and 3.5 ± 0.11 fold, respectively.
